In ChEMBL document CHEMBL3865828, “Total synthesis of 8-(6″-umbelliferyl)-apigenin and its analogs as anti-diabetic reagents” (2016):
Calls of active or inactive are those of the source. The rule behind the calls is not given here.

Assays:
Format in all cases: functional
3T3-L1 [1] = test: Increase in 2-NBDG uptake in serum-starved mouse 3T3L1 adipocytes at 10 uM measured under basal condition by inverted fluorescence microscopy
Summary of the method: (§1)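 Adipocytes from 3T3-L1 cells, differentiated 2 days post-confluence in DMEM with 0.5 mM IBMX, dexamethasone and insulin for 48 h, then 2 days in DMEM (10% FBS) with insulin alone. Used 8–10 days after differentiation start. After 1-h serum starvation, cells got agents in KRH for 0.5 h, then […] 2-NBDG for 1 h. They were washed 3× with KRH and imaged by inverted fluorescence microscopy. Metformin was the control.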

3T3-L1 [2] = test: Increase in glucose uptake in serum-starved mouse 3T3L1 adipocytes at 10 uM pretreated followed by glucose addition measured under basal condition by glucose oxidase peroxidase method
Summary of the method: (§2)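 3T3-L1 adipocytes, used 8–10 days after differentiation (IBMX/dexamethasone/insulin for 48 h, then insulin for 2 days), were incubated with agents in KRH buffer. Glucose in KRH was measured at 0 h and 4 h by glucose oxidase–peroxidase kit, and the difference was taken as consumed glucose. Metformin was the positive control. Data are mean ± SEM of independent experiments.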

3T3-L1 [3] = test: Increase in 2-NBDG uptake in serum-starved mouse 3T3L1 adipocytes at 1 mM measured under basal condition by inverted fluorescence microscopy; summary of the method: as §1
3T3-L1 [4] = test: Increase in glucose uptake in serum-starved mouse 3T3L1 adipocytes at 1 mmol/L pretreated followed by glucose addition measured under basal condition by glucose oxidase peroxidase method; summary of the method: as §2

With COc1cc2oc(=O)ccc2cc1-c1c(O)cc(O)c2c(=O)cc(-c3ccc(O)c(O)c3)oc12 the Activity (3T3-L1 [1]) was “Active” and the Activity (3T3-L1 [2]) was “Active”.

COc1cc2oc(=O)ccc2cc1-c1c(O)cc(O)c2c(=O)cc(-c3ccccc3)oc12 was tested, and the Activity (3T3-L1 [2]) was “Active”.

With O=c1cc(-c2ccc(O)cc2)oc2cc(O)cc(O)c12 the Activity (3T3-L1 [2]) was “Active”.

With O=c1c(O)c(-c2ccc(O)c(O)c2)oc2cc(O)cc(O)c12 the Activity (3T3-L1 [2]) was “Active”.

For CN(C)C(=N)NC(=N)N, the Activity (3T3-L1 [3]) was “Active” and the Activity (3T3-L1 [4]) was “Active”.

For O=c1cc(-c2ccc(O)c(O)c2)oc2cc(O)cc(O)c12, the Activity (3T3-L1 [2]) was “Active”.

With O=c1cc(-c2ccccc2)oc2cc(O)cc(O)c12 the Activity (3T3-L1 [2]) was “Active”.

O=c1ccc2cc(-c3c(O)cc(O)c4c(=O)cc(-c5ccccc5)oc34)c(O)cc2o1 was tested, and the Activity (3T3-L1 [2]) was “Active”.

For COc1cc2oc(=O)ccc2cc1-c1c(O)cc(O)c2c(=O)cc(-c3ccc(O)cc3)oc12, the Activity (3T3-L1 [1]) was “Active” and the Activity (3T3-L1 [2]) was 57%.

With COc1cc2oc(=O)ccc2cc1-c1c(O)cc(O)c2c(=O)c(O)c(-c3ccc(O)c(O)c3)oc12 the Activity (3T3-L1 [1]) was “Active” and the Activity (3T3-L1 [2]) was “Active”.

With O=c1ccc2cc(-c3c(O)cc(O)c4c(=O)cc(-c5ccc(O)cc5)oc34)c(O)cc2o1 the Activity (3T3-L1 [1]) was “Active” and the Activity (3T3-L1 [2]) was 48%.
